Data: publication PMC4351919 (Journal of biological inorganic chemistry : JBIC : a …, 2014)

Columns and labels:
[1] = Determination of aqueous solubility; type: physicochemical; conditions: Milli-Q water, room temperature
Outline: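 Modified OECD method. Saturated solutions made in Milli-Q water at room temperature with repeated ultrasonication. Undissolved material removed through a 0.45 μm filter. Filtrate diluted in 1 % HNO3, and platinum quantified by ICP-MS (RF 1500 W, 194Pt/195Pt monitored, Re internal isotope, 10 replicates) to calculate solubility.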

[2] = Lipophilicity as chromatographic retention factor log kw; type: physicochemical; conditions: RP-HPLC, extrapolated to 0 % MeOH
Outline: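 RP-HPLC on a C18 column (4.6 × 250 mm, 5 μm) at 25 °C, 1 ml/min, isocratic 0.1 % TFA(aq)/MeOH, UV 210 nm, with uracil for dead time t0. Each compound run in triplicate at ≥3 MeOH compositions; k = (tR − t0)/t0. log kw obtained by linear extrapolation of log k versus %MeOH to 0 % MeOH.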

[3] = Lipophilicity as n-octanol/water partition coefficient; type: physicochemical; conditions: shake flask
Outline: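 Modified OECD shake-flask method. Compound dissolved in water pre-saturated with 1-octanol, and aqueous Pt measured by ICP-MS after dilution in 1 % HNO3. Solution then mixed 1:1 with water-saturated 1-octanol and shaken 1 h. After phase separation, aqueous Pt re-measured; octanol content taken as the loss from the stock to give log Po/w.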

[4] = tested on: murine leukemia model L1210; assay: Cytotoxicity assay; type: cell-based; conditions: read-out: IC50 mean ± SD, L1210; MTT assay, 72 h exposure
Outline: (§1)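 Cells (L1210 in RPMI 1640; CT-26 in DMEM/F12; both with 10 % FCS, 37 °C, 5 % CO2) seeded at 2 × 10^3/well and allowed 24 h recovery. 10 mM DMSO stocks serially diluted in medium; final DMSO ≤0.5 %. After 72 h exposure, viability read by MTT (EZ4U). IC50 reported as mean ± SD of at least three independent experiments.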

[5] = tested on: murine colon cancer cell model CT-26; assay: Cytotoxicity assay; type: cell-based; conditions: MTT assay, 72 h exposure; for IC50: read-out: IC50 mean ± SD, CT-26
Outline: as §1

[6] = Tissue distribution of platinum after single dose oral administration; type: in vivo, Balb/c mice; conditions: 2 h after single oral dose 40 mg/kg, mice
[7] = type: in vivo, Balb/c mice; conditions: CT-26-bearing mice
CH1 = conditions: read-out: IC50 (CH1); MTT assay, 96 h exposure; cited from earlier work
SW480 = conditions: read-out: IC50 (SW480); MTT assay, 96 h exposure; cited from earlier work
A549 = conditions: read-out: IC50 (A549); MTT assay, 96 h exposure; cited from earlier work
[8] = SEC-ICP-MS study in mice serum after single dose oral administration; type: in vivo; conditions: serum 2 h after single oral dose
Outline: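 Balb/c mice dosed orally once at 40 mg/kg (water, 1 % DMSO). Under anesthesia at 2 h, blood taken by heart puncture; serum isolated (3000 rpm, 10 min, twice), stored at −20 °C, then diluted in PBS. SEC on Superdex 200 (10–600 kDa), 100 mmol/l ammonium acetate pH 7.4, 0.7 ml/min, with online ICP-MS Pt trace. References: compounds in PBS, fresh or after 1 and 24 h at 37 °C.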

CT-26 cells = assay: Anticancer activity against CT-26 cells in vivo; design: species or system Balb/c mice; conditions: CT-26-bearing mice, i.p. days 4, 7, 11, 14; 8.5 mg/kg for 1, 10 mg/kg for 2
Outline: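 CT-26 cells (5 × 10^5) injected s.c. into right flank of female Balb/c mice. Test compound given i.p. as freshly prepared aqueous solution on days 4, 7, 11 and 14. Daily distress checks. Tumor size measured regularly by caliper; volume = length × width²/2. Mice sacrificed at day 15, 24 h after last dose.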

[9] = 15 min after oral application, clinical trials; cited from earlier work
[10] = cited from earlier work

Structure (SMILES) | Aqueous solubility [1] [µg/mL] | Lipophilicity (log kw) [2] | Lipophilicity (log Po/w) [3] | IC50 [4] [nM] | IC50 [5] [nM] | Percentage of platinum amount found in serum relative to the administered platinum dose [6] | Platinum level in serum [6] | IC50 (CH1) [nM] | IC50 (SW480) [nM] | IC50 (A549) [nM] | also measured
CC[NH][Pt]([Cl])([Cl])([NH]CC)([O]C(=O)CCC(=O)OCC)[O]C(=O)CCC(=O)OCC [Compound 1, (OC-6-33)-dichloridobis((4-ethoxy)-4-oxobutanoato)bis(ethylamine)platinum(IV)] | 1940 ± 20 | 2.87 ± 0.01 | 0.72 ± 0.03 | 1500 ± 400 | 5700 ± 200 | ~ 16 % Pt | ~ 2 μg/ml | 61 ± 15 | 300 ± 50 | 1000 ± 400 | Platinum level in blood pellet [6]: ~ 1 μg/g; Platinum level in kidneys [6]: ~ 4 μg/g; Platinum level in liver [6]: ~ 9 μg/g; Platinum level in lungs [6]: ~ 1 μg/g; Increase of platinum level in tumor at the higher oral dose ([7]; 51.7 vs 34.1 mg/kg p.o., multiple dose): up to 30%
[NH2][Pt]1([NH2])([O]C(=O)CCC(=O)NC2CCCC2)([O]C(=O)CCC(=O)NC2CCCC2)[O]C(=O)C2(CCC2)C(=O)[O]1 [Compound 2, (OC-6-33)-diammine(cyclobutane-1,1-dicarboxylato)bis((4-cyclopentylamino)-4-oxobutanoato)platinum(IV)] | 10200 ± 40 | 2.99 ± 0.06 | 0.77 ± 0.06 | > 50000 | > 50000 | ~ 1.5 % Pt | ~ 0.15 μg/ml | 15000 ± 5000 | > 500000 | > 500000 | Platinum accumulation in all organ samples [6]: less than 0.5 μg/g; Free intact platinum(IV) complex in serum [8]: ~ 5%; In vivo anticancer activity (tumor volume), intraperitoneal application (CT-26 cells): inactive; Platinum in liver, kidney and serum after i.p. versus oral administration ([7]; 10 mg/kg i.p. vs 40 mg/kg p.o., multiple dose): tenfold higher; Platinum concentrations in all tissues after oral application ([7]; multiple dose p.o. 40 mg/kg, day 15): < 0.5 µg/g
CC(=O)[O][Pt]([NH2])([Cl])([Cl])([NH]C1CCCCC1)[O]C(C)=O [Satraplatin, (OC-6-43)-bis(acetato)amminedichlorido(cyclohexylamine)platinum(IV), reference compound] | 100 ± 10 | 1.49 ± 0.03 | 0.23 ± 0.01 | 2500 ± 200 | 2900 ± 300 | ~ 4 % Pt |  | 100 ± 20 | 1500 ± 100 | 6400 ± 400 | Fold more active than 1 in CT-26 cells [5]: ~ 2 fold; Times lower platinum concentrations in the investigated tissues than compound 1 [6]: 2-3 times; Presence of intact parent drug in serum [8]: absence of intact satraplatin; Parent drug in patients' plasma ultrafiltrate [9]: no parent drug was detected
N.N.O=C([O-])C1(C(=O)[O-])CCC1.[Pt+2] [carboplatin] |  |  |  |  |  |  |  |  |  |  | Injected dose recovered in urine [10]: ~90%
